Measurements taken from PMC8286830 (Biochemical Journal, 2021).
Several values for one entry are separate records, joined by “and”; a condition that tells them apart may be missing. Equal values may be shown once. Entries after “also recorded” stand apart in the source; their conditions may differ.

Key:
[1] = test system: TgCEN1; assay: DLS particle size of TgCEN1; format: physicochemical, Toxoplasma gondii
[2] = test system: TgCEN1; assay: Turbidimetry at 340 nm, TgCEN1 self-assembly; format: physicochemical, Toxoplasma gondii
In short: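 Full-length protein (E. coli Rosetta) at 20 µM in 20 mM Tris–HCl, 20 mM KCl pH 7.5, 37°C, A340 recorded versus time. Run with 1 mM CaCl2, with 1 mM EGTA, or with EGTA added to Ca2+-saturated protein. Ca2+ series 5–2000 µM, read at 25 min versus metal/protein ratio. Also varied: temperature 4–45°C, protein 5–50 µM, KCl 0–150 mM, and 600 µM ANS.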

[3] = test system: TgCEN1; assay: DLS thermal ramping of TgCEN1; format: physicochemical, Toxoplasma gondii; settings: 5 µM protein, 1 mM CaCl2, pH 7.5
In short: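 Full-length recombinant protein (E. coli Rosetta) at 5 µM with 1 mM CaCl2 in 20 mM Tris–HCl, 20 mM KCl pH 7.5, clarified by centrifugation. Temperature stepped from 15 to 45°C in 1°C increments, with DLS size measured at each step. Z-average (intensity-weighted mean hydrodynamic size) recorded; midpoint from logistic fit.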

[4] = via N-terminal EF-hands, in vitro; cited from earlier work
[5] = test system: N-TgCEN1; assay: Turbidimetry at 340 nm, N-TgCEN1; format: physicochemical, Toxoplasma gondii; settings: 20 µM, 1 mM CaCl2, 20 mM KCl pH 7.5, 37°C
In short: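 Recombinant N-domain (1–94) or C-domain (95–169), Ni-affinity purified. A340 followed over time in a 1 cm cuvette. Standard conditions: 20 µM protein, 20 mM Tris–HCl, 20 mM KCl pH 7.5, 1 mM CaCl2, 37°C. Conditions also varied: CaCl2 0–2 mM, temperature 4–45°C, protein 5–50 µM, KCl 0–150 mM, or 600 µM ANS added.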

[6] = test system: N-TgCEN1; assay: DLS particle size of N-TgCEN1; format: physicochemical, Toxoplasma gondii; settings: 10 µM
In short: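 Domains produced in E. coli Rosetta: N-domain residues 1–94 and C-domain 95–169. […] 10 µM protein in 20 mM Tris–HCl pH 7.5, 1 mM CaCl2, at selected KCl concentrations or with 600 µM ANS. Samples centrifuged at 21 000 g for ≥30 min; filtered buffers. Hydrodynamic diameter reported as number distribution (633 nm laser, 173°).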

[7] = molecular target: T1, Δ21TgCEN1 (Toxoplasma gondii, UniProt A0A125YHX7); assay: DLS particle size / count rate of Δ21TgCEN1; format: physicochemical; settings: all other conditions: temperature, protein concentration, KCl, ANS
T1 sequence (A0A125YHX7 22-169): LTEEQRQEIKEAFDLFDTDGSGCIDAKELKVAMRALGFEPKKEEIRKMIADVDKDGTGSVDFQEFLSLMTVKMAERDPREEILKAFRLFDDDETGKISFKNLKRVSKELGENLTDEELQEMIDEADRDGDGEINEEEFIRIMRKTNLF
In short: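 Recombinant tag-free Δ21TgCEN1 from E. coli Rosetta (Ni affinity, TEV cleavage). For DLS, 10 µM protein in 20 mM Tris–HCl, 20 mM KCl pH 7.5 with 1 mM CaCl2 at 37°C was spun at 21 000 g for ≥30 min, then measured before and after adding 50 µM N21 peptide. Diameter was reported as number distribution. In parallel, A340 turbidity of 20 µM protein was followed over time.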

[8] = molecular target: T1, Δ21TgCEN1; assay: Turbidimetry at 340 nm, Δ21TgCEN1; format: physicochemical
In short: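 Construct lacking residues 1–21 (E. coli Rosetta) at 20 µM in 20 mM Tris–HCl, 20 mM KCl pH 7.5, 1 mM CaCl2, 37°C. A340 followed over time, before and after adding 50 µM synthetic N-terminal peptide (residues 1–21). Peptide alone with CaCl2 run as a control trace.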

B1: TgCEN1: centrin isoform 1 from Toxoplasma gondii, full-length, overexpressed in E. coli (protein)
chain: MHSRKGASSLPRGRGAGKKTELTEEQRQEIKEAFDLFDTDGSGCIDAKELKVAMRALGFEPKKEEIRKMIADVDKDGTGSVDFQEFLSLMTVKMAERDPREEILKAFRLFDDDETGKISFKNLKRVSKELGENLTDEELQEMIDEADRDGDGEINEEEFIRIMRKTNLF
- hydrodynamic diameter ([1]; 10 µM, 1 mM CaCl2, 20 mM Tris–HCl, 20 mM KCl pH 7.5, 37°C, DLS number distribution, no additive): 570 ± 5 nm and ~570 nm
- number-averaged hydrodynamic diameter ([1]; 10 µM, absence of Ca^2+ (1 mM EGTA), 20 mM Tris–HCl, 20 mM KCl pH 7.5, 37°C, DLS number distribution): 7.54 ± 0.01 nm
- association state ([1]; 150 mM KCl, 1 mM CaCl2, 37°C): monomeric in solution
- hydrodynamic diameter ([1]; high ionic strength (KCl), 20 mM Tris–HCl pH 7.5, 1 mM CaCl2, 37°C): ~7 nm
- hydrodynamic diameter ([1]; low salt concentrations, 20 mM Tris–HCl pH 7.5, 1 mM CaCl2, 37°C): 600–800 nm
- self-assembly at high ionic strength (turbidity at 340 nm) ([2]; 0–150 mM KCl, 20 mM Tris–HCl pH 7.5, 1 mM CaCl2, 37°C): clear inhibition of self-assembly process at high ionic strength
- turbidity at 340 nm ([2]; 20 µM, 1 mM CaCl2, 20 mM Tris–HCl, 20 mM KCl pH 7.5, 37°C): clear increase in turbidity
- turbidity at 340 nm ([2]; EGTA added to Ca^2+-saturated TgCEN1, 20 µM, pH 7.5, 37°C): significantly reduced
- turbidity change on Mg^2+ addition ([2]; Mg^2+ up to 10 mM, data not shown): No changes in the turbidity profiles
- self-assembly rate and plateau (turbidity at 340 nm) ([2]; increasing TgCEN1 concentration (5–50 µM), 1 mM CaCl2, 37°C): faster self-assembly process and a higher plateau
- self-assembly rate and plateau (turbidity at 340 nm) ([2]; increasing temperature (4–45°C), 1 mM CaCl2): increase in the slope of the growth phase at 340 nm and a higher plateau
- light scattering below threshold concentration ([2]; protein concentrations less than 5 µM): Low light scattering
- z-average hydrodynamic diameter ([3]; 15°C): ~230 nm
- z-average hydrodynamic diameter ([3]; 45°C): ~470 nm
- Ca^2+ ions bound [4]: two Ca^2+ ions; also recorded: two high affinity Ca^2+-binding sites in the N-lobe

B2: N-TgCEN1: N-terminal domain of TgCEN1, 1–94 aa (protein)
chain: MHSRKGASSLPRGRGAGKKTELTEEQRQEIKEAFDLFDTDGSGCIDAKELKVAMRALGFEPKKEEIRKMIADVDKDGTGSVDFQEFLSLMTVKM
modifications: left off: His tag (from the Nickel affinity chromatography), end not stated, cleaved
- turbidity at 340 nm [5]: no turbidity changes at 340 nm
- particle diameter ([6]; 1 mM CaCl2, 20 mM Tris–HCl, 20 mM KCl pH 7.5): 250 ± 1 nm
- association at high ionic strength ([6]; selected KCl concentrations, 1 mM CaCl2, DLS): inhibition of association process

B3: Δ21TgCEN1: truncated variant of TgCEN1 lacking the first 21 residues (22–169) (protein)
chain: LTEEQRQEIKEAFDLFDTDGSGCIDAKELKVAMRALGFEPKKEEIRKMIADVDKDGTGSVDFQEFLSLMTVKMAERDPREEILKAFRLFDDDETGKISFKNLKRVSKELGENLTDEELQEMIDEADRDGDGEINEEEFIRIMRKTNLF
- turbidity or size distribution changes [7]: No changes in turbidity or size distribution
- turbidity at 340 nm ([8]; 1 mM CaCl2, same conditions as full-length (20 µM, 37°C, pH 7.5)): no changes in turbidity at 340 nm
- self-assembly process ([8]; removal of the first 21 residues, Ca^2+): completely abolished
